This is a sample that favours compounds with a hit; in the whole collection about 2.6% have one here.
PHOSPHO1 inh = inhibitors of human PHOSPHO1 phosphatase | AID 1565 | inhibition, % at 13.3 µM | recombinant PHOSPHO1, absorbance phosphatase assay | Q8TCT1 | 290,000 compounds, 1.1% hits; in the data active = inhibition above about 60%
Calb FLC = affects C. albicans growth with fluconazole | C. albicans CaCi-2 (fluconazole-resistant clinical isolate) + fluconazole, Alamar Blue growth, 48 h | growth inhibition, % (concentration not given with the values) | 300,000 compounds, 0.57% hits;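 active = growth inhibition above about 58% in most replicates, limit read from the data, passing the limit was not always enough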;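 also: all wells also contain fluconazole at 8 µg/ml as a sub-toxic cotreatment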
ARFGAP1 inh = inhibits rat ARF GTPase activating protein 1 | Q62848 | Arfgap1-stimulated ARF1 GTP hydrolysis, GDP FP detection | inhibition, % at 16.5 µM | 360,000 compounds, 0.26% hits;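 active = inhibition above a per-plate limit, mean inhibition of low control wells plus 3 SD, cut at about 25% in these data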
Target sequence (Q62848 1-136 limits assumed): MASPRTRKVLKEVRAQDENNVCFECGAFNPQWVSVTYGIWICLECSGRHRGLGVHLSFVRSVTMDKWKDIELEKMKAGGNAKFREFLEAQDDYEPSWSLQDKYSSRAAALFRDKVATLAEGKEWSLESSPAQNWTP
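Assay system: Rat Arfgap1 GAP domain (His6, aa 1-136), purified enzyme | Buffer or medium: HEPES 25 mM pH 7.5, NaCl 150 mM, MgCl2, DTT | Schedule: GTP hydrolysis reaction 2 h at 25 °C | Signal: FP of antibody-bound GDP Alexa 633 tracer, ex 620/em 688 nm | Measure: Percent inhibition of Arfgap1-stimulated GTP hydrolysis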
VIM-2 inh = inhibitors of Pseudomonas aeruginosa VIM-2 metallo-beta-lactamase | purified VIM-2, nitrocefin hydrolysis, epi-absorbance fluorescence | 290,000 compounds, 0.89% hits | inhibition, % at 5.6 µM;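 active = inhibition above the mean of all tested compounds plus 3 SD, cutoff set per screening run, cut at about 7.5% in these data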;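 also: red hydrolysis product quenches plate fluorescence so inhibitors raise well fluorescence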
IMP-1 inh = blocks Pseudomonas aeruginosa IMP-1 metallo-beta-lactamase; purified IMP-1, nitrocefin hydrolysis, epi-absorbance fluorescence; inhibition, % at 5.6 µM; 290,000 compounds, 0.45% hits; AID 1556;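 active = inhibition above the mean plus 3 SD of all compounds in the same screening run, cut at about 4.5% in these data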
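System: purified IMP-1; amount: IMP-1 0.2 nM before substrate addition; compound: single dose, 5.6 µM; times: 25 °C, 15 min preincubation, 25 min reaction; signal: Epi-absorbance via hydrolysed-nitrocefin quenching of white-plate fluorescence, 480/530 nm, EDTA stop; benchmarks: DMSO with and without IMP-1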
ASAP1 inh = ASAP1 ArfGAP inhibition. 360,000 compounds, 0.19% hits. Q9ULH1. inhibition, % at 16.5 µM. ASAP1-stimulated ARF1 GTP hydrolysis, GDP FP detection; in the data active = inhibition above about 25%
Target sequence (Q9ULH1 325-724 limits assumed): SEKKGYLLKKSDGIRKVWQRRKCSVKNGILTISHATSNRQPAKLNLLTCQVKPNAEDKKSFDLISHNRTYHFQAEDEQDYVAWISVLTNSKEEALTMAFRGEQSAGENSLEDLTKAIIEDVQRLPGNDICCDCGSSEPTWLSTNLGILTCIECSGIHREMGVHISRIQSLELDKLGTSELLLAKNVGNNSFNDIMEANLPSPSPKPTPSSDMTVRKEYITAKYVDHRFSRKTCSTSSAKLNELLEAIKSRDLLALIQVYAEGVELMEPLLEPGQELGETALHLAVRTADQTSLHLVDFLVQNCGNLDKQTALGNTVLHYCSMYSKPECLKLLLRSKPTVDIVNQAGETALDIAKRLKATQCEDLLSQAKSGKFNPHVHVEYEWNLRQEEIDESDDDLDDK
Large screens that a line does not name were inactive.

CN1CCN(C(=S)c2ccc(N(C)C)cc2)CC1	none
Cc1ccc(S(=O)(=O)c2cc3c(=O)n4ccccc4nc3n(CCCN3CCOCC3)c2=N)cc1C	VIM-2 inh 10
Cc1onc(-c2ccccc2)c1C(=O)NC(=S)NNC(=O)c1ccncc1	none
C=CCC(NCc1ccccc1)c1ccccc1 (stereo unspecified)	none
CCn1c2ccccc2nc2cc3c(cc21)c(Cl)c(=O)c1ccccc13	none (no result: PHOSPHO1 inh, Calb FLC, VIM-2 inh, IMP-1 inh)
O=C(O)CCCCCN1C(=O)/C(=C\c2ccc(-c3ccc(Cl)cc3)o2)SC1=S	none
Cc1ccc(OCc2nnc(SCCN3CCOCC3)n2C)cc1	PHOSPHO1 inh 74
CC1(C)CC(=O)C=C(c2cccc(OC(=O)c3ccc(-c4ccccc4)cc3)c2)C1=O	none (no result: PHOSPHO1 inh, Calb FLC, VIM-2 inh, IMP-1 inh)
Cc1ccc(N/N=C2/CCCNC2=O)cc1	PHOSPHO1 inh 93.0
CN(C)c1ccc(/C=N/N(CCC#N)C2=NS(=O)(=O)c3ccccc32)cc1	VIM-2 inh 9.1
CC(=O)Nc1ncnc2c1c(-c1ccc(Cl)cc1)nn2C(C)(C)C	Calb FLC 102.0
C=C1c2cc(OC)ccc2NC(=O)N1CC	IMP-1 inh 5.8
O=C(CCl)Nc1ccc(-c2ccccc2)cc1	Calb FLC 92
Cc1ccc(C(=O)NC2CCCCN(C)C2=O)c(C)c1 (stereo unspecified)	none (no result: PHOSPHO1 inh, Calb FLC, VIM-2 inh, IMP-1 inh)
COc1cc(CNC(C)C)ccc1OCC(=O)Nc1cccc2ccccc12	PHOSPHO1 inh 61
Cc1ccc(C(=O)NCCN2CCC(n3c(=O)[nH]c4ccccc43)CC2)cc1	none (no result: PHOSPHO1 inh, Calb FLC, VIM-2 inh, IMP-1 inh)
O=C(CCl)N1c2ccccc2CCc2ccccc21	Calb FLC 84
CCc1nnc(NC(=O)CSc2ncc(-c3ccccc3)n2C)s1	Calb FLC 86.4
Cc1ccc(S(=O)(=O)N2[C@@H](Cc3ccccc3)CO[C@H]2CC(=O)c2ccc(F)cc2)cc1	none (no result: PHOSPHO1 inh, Calb FLC, VIM-2 inh, IMP-1 inh)
CCN(CC)CCNC(=O)c1ccc(Cl)c(S(=O)(=O)Nc2ccccc2OC)c1	IMP-1 inh 5.4
Cc1cccc(NC(=O)CNC(=O)[C@@H](Cc2ccccc2)NC(=O)[C@H]2O[C@@H](n3ccc(N)nc3=O)[C@H](O)[C@@H]2O)c1C	none (no result: PHOSPHO1 inh, Calb FLC, VIM-2 inh, IMP-1 inh)
N/C(=N\OS(=O)(=O)c1ccc(Cl)cc1)c1ccccn1	none (no result: Calb FLC)
CCc1nnc(NC(=O)CSc2nnc(CNc3cccc(C)c3)n2-c2ccccc2)s1	Calb FLC 116.4
Nc1ccc2c(c1)[nH]c(=O)c1cc(N)ccc12	none (no result: PHOSPHO1 inh, Calb FLC, VIM-2 inh, IMP-1 inh)
Cc1ccccc1C1N=C2Oc3ccccc3C=C2C(=O)N1 (stereo unspecified)	none (no result: PHOSPHO1 inh, Calb FLC, VIM-2 inh, IMP-1 inh)
C[C@@H]1ON(C)[C@H]2C[C@H]3c4[nH]c5c(-c6cccc(Cl)c6)cccc5c4CCN3C(=O)[C@@H]12	none (no result: PHOSPHO1 inh, Calb FLC, VIM-2 inh, IMP-1 inh)
Nc1ccc(Oc2ccc3c(c2)OCO3)cc1	PHOSPHO1 inh 61
COc1ccc(-c2csc(NC(=O)CN3C(=O)C4CCCCC4C3=O)n2)cc1OC (stereo unspecified)	none
C=CCC(NC(C)c1ccccc1)c1ccco1 (stereo unspecified)	IMP-1 inh 8.4
COc1ccc(N2CCN(C(=O)c3cc4c(C)nc5ccccc5c4o3)CC2)cc1	none
CCCCC[C@@H](C)N1C[C@@H](COCc2ccccc2)Oc2cc(N3CCC[C@H]3COC)ccc2S1(=O)=O	none (no result: PHOSPHO1 inh, Calb FLC, VIM-2 inh, IMP-1 inh)
Cc1c(CCC(=O)NCCCn2ccnc2)c(=O)oc2c(C)c3oc4c(c3cc12)CCCC4	VIM-2 inh 9.6 (no result: ARFGAP1 inh, ASAP1 inh)
O=C(CN1C(=O)/C(=C/c2ccco2)SC1=S)Nc1ccc(C(=O)O)c(O)c1	IMP-1 inh 7.2
Nc1nc(N)nc(-c2ccccn2)n1	none
Nc1[nH]c(C(=O)c2ccccc2)c(-c2cc(F)ccc2Br)c1C(=O)NCCc1c[nH]c2ccccc12	none (no result: PHOSPHO1 inh, Calb FLC, VIM-2 inh, IMP-1 inh)
O=C(CCCl)N(Cc1nc2ccccc2c(=O)[nH]1)Cc1cccs1	Calb FLC 56
Cc1ccc(C(O)c2ncc(-c3ccccc3Cl)[nH]2)cc1F (stereo unspecified)	none (no result: PHOSPHO1 inh, Calb FLC, VIM-2 inh, IMP-1 inh)
Clc1ccc(OCCN2CCOCC2)cc1Cl	none (no result: Calb FLC)
COc1cccc(Oc2c(C)oc3c(CN4CCOCC4)c(O)ccc3c2=O)c1	none (no result: PHOSPHO1 inh, Calb FLC, VIM-2 inh, IMP-1 inh)
CCCn1c(-c2ccc(F)cc2)n[nH]c1=S	PHOSPHO1 inh 91, Calb FLC inconclusive, VIM-2 inh 10

Screening results (PubChem)
